Source: ChEMBL document CHEMBL1250442, “Inhibiting gene expression at transcription start sites in chromosomal DNA with antigene RNAs” (Nat Chem Biol, 2005)
Activity calls are given as the source filed them. The calls are words filed in the database; no cut-off is given here.

Tests used:
[1] = tested on: T47D; test: Inhibition of PR-A gene expression in human T47D cells at 25 nM by syber green assay in presence of 10 nM estradiol; assay type: functional, cell-based
[2] = tested on: T47D; test: Inhibition of PR-B gene expression in human T47D cells at 25 nM by syber green assay in presence of 10 nM estradiol; assay type: functional, cell-based
[3] = tested on: T47D; test: Inhibition of PR-A mRNA gene expression in human T47D cells at 100 nM by syber green assay; assay type: functional
Outline: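 T47D cells plated at 80,000/well without antibiotics two days before Oligofectamine transfection with agRNA duplex (25 or 100 nM final); medium changed at 24 h, harvest day 5 unless stated otherwise. TRIzol total RNA; PR mRNA by real-time PCR with SYBR Green: 50 °C 2 min, 95 °C 10 min, 40 cycles 95 °C 15 s/60 °C 1 min.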

[4] = tested on: T47D; test: Inhibition of PR-B mRNA gene expression in human T47D cells at 100 nM by syber green assay; assay type: functional
Outline: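 T47D cells in RPMI-1640 with 10% FBS, NEAA, insulin, 37 °C, 5% CO2. Plated two days before transfection without antibiotics. Oligofectamine-mediated duplex RNA transfection at 100 nM final, medium changed at 24 h, harvest five days post-transfection. Total RNA extracted with TRIzol. hPR mRNA quantified by SYBR Green qPCR: 50 °C 2 min, 95 °C 10 min, then 40 cycles of 95 °C 15 s / 60 °C 1 min.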

[5] = tested on: T47D; test: Inhibition of androgen receptor expression in human T47D cells after 12 days at 100 nM by syber green assay; assay type: functional, cell-based
Outline: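 AR expression in T47D cells, grown in RPMI-1640 with 10% FBS, NEAA and insulin. Plated antibiotic-free two days before Oligofectamine transfection with 100 nM duplex RNA; medium replaced after 24 h. TRIzol total RNA. SYBR Green real-time PCR: 50 °C 2 min, 95 °C 10 min, 40 cycles of 95 °C 15 s and 60 °C 1 min.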

[6] = tested on: T47D; test: Effect of DNA methylation at (-178) CpG site near androgen receptor transcription start site (-9) in human T47D cells by sodium bisulfite sequencing analysis; assay type: functional, cell-based
Outline: (§1)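 T47D cells (RPMI-1640, 10% FBS, NEAA, insulin; 37 °C, 5% CO2) transfected with agRNA duplexes via Oligofectamine, medium changed at 24 h. Genomic DNA bisulphite-treated, regions around AR and hPR-B start sites PCR-amplified (HotStarTaq, 100 ng treated DNA), gel-purified, TOPO TA cloned; 5–15 colonies per plate miniprepped and sequenced.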

[7] = tested on: T47D; test: Effect of DNA methylation at (-172) CpG site near androgen receptor transcription start site (-9) in human T47D cells by sodium bisulfite sequencing analysis; assay type: functional, cell-based; outline: as §1
[8] = tested on: T47D; test: Effect of DNA methylation at (-167) CpG site near androgen receptor transcription start site (-9) in human T47D cells by sodium bisulfite sequencing analysis; assay type: functional, cell-based; outline: as §1
[9] = tested on: T47D; test: Effect of DNA methylation at (-132) CpG site near androgen receptor transcription start site (-9) in human T47D cells by sodium bisulfite sequencing analysis; assay type: functional, cell-based; outline: as §1
[10] = tested on: T47D; test: Effect of DNA methylation at (-126) CpG site near androgen receptor transcription start site (-9) in human T47D cells by sodium bisulfite sequencing analysis; assay type: functional, cell-based; outline: as §1
[11] = tested on: T47D; test: Effect of DNA methylation at (-124) CpG site near androgen receptor transcription start site (-9) in human T47D cells by sodium bisulfite sequencing analysis; assay type: functional, cell-based; outline: as §1
[12] = tested on: T47D; test: Effect of DNA methylation at (-122) CpG site near androgen receptor transcription start site (-9) in human T47D cells by sodium bisulfite sequencing analysis; assay type: functional, cell-based; outline: as §1
[13] = tested on: T47D; test: Effect of DNA methylation at (-57) CpG site near androgen receptor transcription start site (-9) in human T47D cells by sodium bisulfite sequencing analysis; assay type: functional, cell-based; outline: as §1
[14] = tested on: T47D; test: Effect of DNA methylation at (-52) CpG site near androgen receptor transcription start site (-9) in human T47D cells by sodium bisulfite sequencing analysis; assay type: functional, cell-based; outline: as §1
[15] = tested on: T47D; test: Effect of DNA methylation at (-43) CpG site near androgen receptor transcription start site (-9) in human T47D cells by sodium bisulfite sequencing analysis; assay type: functional, cell-based; outline: as §1
[16] = tested on: T47D; test: Effect of DNA methylation at (-36) CpG site near androgen receptor transcription start site (-9) in human T47D cells by sodium bisulfite sequencing analysis; assay type: functional, cell-based; outline: as §1
[17] = tested on: T47D; test: Effect of DNA methylation at (-31) CpG site near androgen receptor transcription start site (-9) in human T47D cells by sodium bisulfite sequencing analysis; assay type: functional, cell-based; outline: as §1
[18] = tested on: T47D; test: Effect of DNA methylation at (+1) CpG site near androgen receptor transcription start site (-9) in human T47D cells by sodium bisulfite sequencing analysis; assay type: functional, cell-based
Outline: (§2)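 T47D cells grown in RPMI-1640 with 10% FBS, 0.5% NEAA, insulin and P/S at 37 °C, 5% CO2. They were plated at 80,000 cells/well 2 days before lipid transfection with 25 nM or 100 nM duplex, with medium changed at 24 h. Cells were harvested 5 days post-transfection. 100 ng bisulfite-treated DNA was PCR-amplified, and products were TA-cloned. 5–15 colonies per plate were sequenced.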

[19] = tested on: T47D; test: Effect of DNA methylation at (+11) CpG site near androgen receptor transcription start site (-9) in human T47D cells by sodium bisulfite sequencing analysis; assay type: functional, cell-based; outline: as §2
[20] = tested on: T47D; test: Effect of DNA methylation at (+19) CpG site near androgen receptor transcription start site (-9) in human T47D cells by sodium bisulfite sequencing analysis; assay type: functional, cell-based; outline: as §2
[21] = tested on: T47D; test: Effect of DNA methylation at (+43) CpG site near androgen receptor transcription start site (-9) in human T47D cells by sodium bisulfite sequencing analysis; assay type: functional, cell-based; outline: as §1
[22] = tested on: T47D; test: Effect of DNA methylation at (-178) CpG site near androgen receptor transcription start site (-13) in human T47D cells by sodium bisulfite sequencing analysis; assay type: functional, cell-based; outline: as §1
[23] = tested on: T47D; test: Effect of DNA methylation at (-172) CpG site near androgen receptor transcription start site (-13) in human T47D cells by sodium bisulfite sequencing analysis; assay type: functional, cell-based; outline: as §1
[24] = tested on: T47D; test: Effect of DNA methylation at (-167) CpG site near androgen receptor transcription start site (-13) in human T47D cells by sodium bisulfite sequencing analysis; assay type: functional, cell-based; outline: as §1
[25] = tested on: T47D; test: Effect of DNA methylation at (-132) CpG site near androgen receptor transcription start site (-13) in human T47D cells by sodium bisulfite sequencing analysis; assay type: functional, cell-based; outline: as §1
[26] = tested on: T47D; test: Effect of DNA methylation at (-126) CpG site near androgen receptor transcription start site (-13) in human T47D cells by sodium bisulfite sequencing analysis; assay type: functional, cell-based; outline: as §1
[27] = tested on: T47D; test: Effect of DNA methylation at (-124) CpG site near androgen receptor transcription start site (-13) in human T47D cells by sodium bisulfite sequencing analysis; assay type: functional, cell-based; outline: as §1
[28] = tested on: T47D; test: Effect of DNA methylation at (-122) CpG site near androgen receptor transcription start site (-13) in human T47D cells by sodium bisulfite sequencing analysis; assay type: functional, cell-based; outline: as §1
[29] = tested on: T47D; test: Effect of DNA methylation at (-57) CpG site near androgen receptor transcription start site (-13) in human T47D cells by sodium bisulfite sequencing analysis; assay type: functional, cell-based; outline: as §1
[30] = tested on: T47D; test: Effect of DNA methylation at (-52) CpG site near androgen receptor transcription start site (-13) in human T47D cells by sodium bisulfite sequencing analysis; assay type: functional, cell-based; outline: as §1
[31] = tested on: T47D; test: Effect of DNA methylation at (-43) CpG site near androgen receptor transcription start site (-13) in human T47D cells by sodium bisulfite sequencing analysis; assay type: functional, cell-based; outline: as §1
[32] = tested on: T47D; test: Effect of DNA methylation at (-36) CpG site near androgen receptor transcription start site (-13) in human T47D cells by sodium bisulfite sequencing analysis; assay type: functional, cell-based; outline: as §1
[33] = tested on: T47D; test: Effect of DNA methylation at (-31) CpG site near androgen receptor transcription start site (-13) in human T47D cells by sodium bisulfite sequencing analysis; assay type: functional, cell-based; outline: as §1
[34] = tested on: T47D; test: Effect of DNA methylation at (+1) CpG site near androgen receptor transcription start site (-13) in human T47D cells by sodium bisulfite sequencing analysis; assay type: functional, cell-based; outline: as §2
[35] = tested on: T47D; test: Effect of DNA methylation at (+11) CpG site near androgen receptor transcription start site (-13) in human T47D cells by sodium bisulfite sequencing analysis; assay type: functional, cell-based; outline: as §2
[36] = tested on: T47D; test: Effect of DNA methylation at (+19) CpG site near androgen receptor transcription start site (-13) in human T47D cells by sodium bisulfite sequencing analysis; assay type: functional, cell-based; outline: as §2
[37] = tested on: T47D; test: Effect of DNA methylation at (+43) CpG site near androgen receptor transcription start site (-13) in human T47D cells by sodium bisulfite sequencing analysis; assay type: functional, cell-based; outline: as §1

SMILES: Cc1cn(CC(=O)N(CCNC(=O)CN(CCNC(=O)CN(CCNC(=O)CN(CCNC(=O)CN(CCNC(=O)CN(CCNC(=O)CN(CCNC(=O)CN(CCNC(=O)CN(CCNC(=O)CN(CCNC(=O)CN(CCNC(=O)CN(CCNC(=O)CN(CCNC(=O)CN(CCNC(=O)CN(CCNC(=O)CN(CCNC(=O)CN(CCNC(=O)CN(CCNC(=O)CN(CCNC(=O)CN(CCNC(=O)CN)C(=O)Cn2ccc(N)nc2=O)C(=O)Cn2ccc(N)nc2=O)C(=O)Cn2cnc3c(N)ncnc32)C(=O)Cn2ccc(N)nc2=O)C(=O)Cn2ccc(N)nc2=O)C(=O)Cn2ccc(=O)[nH]c2=O)C(=O)Cn2ccc(N)nc2=O)C(=O)Cn2ccc(N)nc2=O)C(=O)Cn2ccc(N)nc2=O)C(=O)Cn2cnc3c(N)ncnc32)C(=O)Cn2cnc3c(=O)[nH]c(N)nc32)C(=O)Cn2ccc(N)nc2=O)C(=O)Cn2cnc3c(=O)[nH]c(N)nc32)C(=O)Cn2ccc(N)nc2=O)C(=O)Cn2ccc(N)nc2=O)C(=O)Cn2ccc(N)nc2=O)C(=O)Cn2ccc(N)nc2=O)C(=O)Cn2ccc(N)nc2=O)C(=O)Cn2ccc(=O)[nH]c2=O)CC(=O)NCCN(CC(=O)NCC(=O)O)C(=O)Cn2cc(C)c(=O)[nH]c2=O)c(=O)[nH]c1=O
- inhibition [1]: Active
- inhibition [2]: Active
- inhibition at 0.1 µM [3]: 82%
- inhibition at 0.1 µM [4]: 82%
- inhibition [5]: Active
- Activity [6]: inactive
- Activity [7]: inactive
- Activity [8]: inactive
- Activity [9]: inactive
- Activity [10]: inactive
- Activity [11]: inactive
- Activity [12]: inactive
- Activity [13]: inactive
- Activity [14]: inactive
- Activity [15]: inactive
- Activity [16]: inactive
- Activity [17]: inactive
- Activity [18]: inactive
- Activity [19]: inactive
- Activity [20]: inactive
- Activity [21]: inactive

SMILES: Cc1cn(CC(=O)N(CCNC(=O)CN(CCNC(=O)CN(CCNC(=O)CN(CCNC(=O)CN(CCNC(=O)CN(CCNC(=O)CN(CCNC(=O)CN(CCNC(=O)CN(CCNC(=O)CN(CCNC(=O)CN(CCNC(=O)CN(CCNC(=O)CN(CCNC(=O)CN(CCNC(=O)CN(CCNC(=O)CN(CCNC(=O)CN(CCNC(=O)CN(CCNC(=O)CN(CCNC(=O)CN(CCNC(=O)CN)C(=O)Cn2ccc(N)nc2=O)C(=O)Cn2ccc(=O)[nH]c2=O)C(=O)Cn2ccc(N)nc2=O)C(=O)Cn2ccc(=O)[nH]c2=O)C(=O)Cn2ccc(N)nc2=O)C(=O)Cn2ccc(N)nc2=O)C(=O)Cn2cnc3c(N)ncnc32)C(=O)Cn2ccc(N)nc2=O)C(=O)Cn2ccc(N)nc2=O)C(=O)Cn2ccc(=O)[nH]c2=O)C(=O)Cn2ccc(N)nc2=O)C(=O)Cn2ccc(N)nc2=O)C(=O)Cn2ccc(N)nc2=O)C(=O)Cn2cnc3c(N)ncnc32)C(=O)Cn2cnc3c(=O)[nH]c(N)nc32)C(=O)Cn2ccc(N)nc2=O)C(=O)Cn2cnc3c(=O)[nH]c(N)nc32)C(=O)Cn2ccc(N)nc2=O)C(=O)Cn2ccc(N)nc2=O)CC(=O)NCCN(CC(=O)NCC(=O)O)C(=O)Cn2cc(C)c(=O)[nH]c2=O)c(=O)[nH]c1=O
- inhibition [1]: Active
- inhibition [2]: Active
- inhibition at 0.1 µM [3]: 100%
- inhibition at 0.1 µM [4]: 100%
- inhibition [5]: Active
- Activity [22]: inactive
- Activity [23]: inactive
- Activity [24]: inactive
- Activity [25]: inactive
- Activity [26]: inactive
- Activity [27]: inactive
- Activity [28]: inactive
- Activity [29]: inactive
- Activity [30]: inactive
- Activity [31]: inactive
- Activity [32]: inactive
- Activity [33]: inactive
- Activity [34]: inactive
- Activity [35]: inactive
- Activity [36]: inactive
- Activity [37]: inactive
